Data on 18 compounds can be found in paper PMC3406685 (The Journal of Biological Chemistry, 2012).

Entries after “also recorded” stand apart in the source; their conditions may differ.

In one assay the test system is Rugli cells (α1β1). Put plainly: Real-time Rugli cell adhesion. The assay is classed as cell-based, rat. The following applies: xCELLigence.
The subject of a further assay is PC12 cells (α1β1). Put plainly: Real-time PC12 cell adhesion using xCELLigence. The assay is classed as cell-based, rat. To be noted: for PC12 cell adhesion (cell index), in words: […] 10^4 cells/well, 2 mM Mg^2+; for PC12 cell adhesion (cell index), in words / PC12 cell adhesion in presence of EDTA: 2 h; for PC12 cell adhesion in presence of EDTA: 2 mM EDTA; for PC12 cell adhesion relative to II-27: Mg^2+, % of the level attained with II-27, four independent experiments.

In a further assay the test system is α2β1. To be noted: cited from earlier work; for affinity for α2β1, in words: ref [37], [38]; for affinity for the α2 I domain, in words: ref [39], [46].
Assay [1] has as its system recombinant human α2 I domain. Put plainly: SPBA, wild-type α2 I domain to coated peptides. The following applies: 0.1 μg protein/well, four independent experiments. The assay is classed as binding.
For assay [2], the system named is C2C12-α2^+ cells (human α2β1). Description: Real-time adhesion of C2C12-α2^+ cells. The class given is cell-based, mouse cells expressing human α2β1. The following applies: xCELLigence; 25,000 cells/well, 2 h; GPP10 control.
For assay [3], the system named is C2C12-α11^+ cells (human α11β1). Put plainly: Real-time adhesion of C2C12-α11^+ cells. The class given is cell-based, mouse cells expressing human α11β1. The following applies: xCELLigence; 25,000 cells/well, 2 h; GPP10 control.
Assay [4] deals with parental C2C12 cells lacking collagen-binding integrins. Put plainly: Adhesion of parental C2C12 cells. The assay is classed as cell-based, mouse. The following applies: real-time adhesion, GPP10 control.
The next assay concerns α1β1. To be noted: cited from earlier work; for preference of α1β1 and α10β1 among collagens, in words: ref [28], [29].
For assay [5], the system named is α1β1-expressing Rugli cells. To be noted: ref [54]; cited from earlier work.
For assay [6], the system named is recombinant human α1 I domain. Description: Solid-phase binding assay. The following applies: conclusion from all data together.
For assay [7], the system named is constitutively active E317W α1 I domain. Put plainly: SPBA, constitutively active E317W α1 I domain to coated peptides. The assay is classed as binding. The following applies: 0.1 μg protein/well, four independent experiments.
Assay [8] concerns constitutively active E318W α2 I domain. Description: SPBA, constitutively active E318W α2 I domain to coated peptides. The class given is binding. To be noted: 0.1 μg protein/well, four independent experiments. The essentials: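 GST-tagged I domain (0.1 μg/well) added to triple-helical peptides coated at 10 μg/ml (1 h, 22 °C), blocked 1 h with TBS/50 mg/ml BSA. Binding 1 h at room temperature in TBS/1 mg/ml BSA with 2 mM MgCl₂ or EDTA. Detected with HRP anti-GST (1:10,000, 1 h) and TMB colour. Mean ± S.E. of four independent experiments, each in triplicate.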

Consider `CCCCCCCCCCCCCC(=O)O[C@@H]1[C@@H](C)[C@@]2(O)[C@@H](C=C(CO)C[C@]3(O)C(=O)C(C)=C[C@@H]23)[C@@H]2C(C)(C)[C@]12OC(C)=O` [PMA, phorbol 12-myristate 13-acetate, reference compound], for which, in the assay on Rugli cells (α1β1) (1 μM PMA, 30 min), the “Effect of PMA treatment on Rugli cell adhesion” value is “increased both the rate of onset of adhesion and the peak cell index”.
For the compound GAOGER, in the assay with PC12 cells (α1β1) (xCELLigence), the “PC12 cell adhesion (cell index), in words” value is on record as “Moderate binding”.
For the compound GASGER, the “affinity for α2β1, in words” value with α2β1 was “intermediate or low affinity, which increased upon cell activation”.
With GDQGVOGEAGAO [II-27-B], in the assay on PC12 cells (α1β1) (xCELLigence), the “PC12 cell adhesion in presence of EDTA” value is “no adhesion was observed in the presence of EDTA” and the “PC12 cell adhesion relative to II-27” value is roughly 40%. In addition, in assay [1], the “adhesion of wild-type α2 I domain, in words” value was “did not bind”. In [2], the “C2C12-α2^+ cell adhesion, in words” value is “None of these cells showed any specific binding”. Further, the “C2C12-α11^+ cell adhesion, in words” value in assay [3] was “None of these cells showed any specific binding”. In [4], the “parental C2C12 cell adhesion, in words” value is recorded as “None of these cells showed any specific binding”.
In the case of GFPGEN, the “α1β1 selectivity / α1 I domain affinity, in words” value in the assay with α1β1 (expressed within Streptococcus pyogenes collagen-like molecules, ref [40]) is “selective ligand for α1β1; also recorded: higher affinity for the α1 I domain compared with GFPGER”.
Consider GFPGER, for which the “PC12 cell adhesion (cell index), in words” value with PC12 cells (α1β1) (xCELLigence) was “weak binding (lower compared with GFOGER)”. For the same compound, the “affinity for the α2 I domain, in words” value with α2β1 is reported as “high or moderate affinity motifs for the α2 I domain”. For the same compound, the “ligand quality for α1β1-expressing Rugli cells, in words” value in [5] is recorded as “poor ligand for α1β1-expressing Rugli cells”.
On to GKOGDQGVOGEAGAO [II-27-C], for which, in the assay on PC12 cells (α1β1) (xCELLigence), the “PC12 cell adhesion in presence of EDTA” value is listed as “no adhesion was observed in the presence of EDTA”; the “PC12 cell adhesion relative to II-27” value was roughly 40%; the “PC12 cell adhesion (cell index), in words” value is “no greater than to GVOGEA”. Also, in [1], the “adhesion of wild-type α2 I domain, in words” value is given as “did not bind”. For the same compound, the “C2C12-α2^+ cell adhesion, in words” value in assay [2] is “None of these cells showed any specific binding”. The “C2C12-α11^+ cell adhesion, in words” value in [3] is reported as “None of these cells showed any specific binding”. Moreover, in [4], the “parental C2C12 cell adhesion, in words” value was “None of these cells showed any specific binding”.
In the case of GLKGEN, the “PC12 cell adhesion (cell index), in words” value in the assay on PC12 cells (α1β1) (xCELLigence) was “only slight activity”.
Consider GLOGEA, for which the “affinity for the α2 I domain, in words” value with α2β1 was “high or moderate affinity motifs for the α2 I domain”.
In the case of GLOGER, the “affinity for the α1 I domain versus α2 I domain, in words” value in the assay on α1β1 (ref [37], [38]) is listed as “relatively higher affinity for the α1 I domain than for the α2 I domain”.
Turning to GLSGER, in the assay with α2β1, the “affinity for α2β1, in words” value is “intermediate or low affinity, which increased upon cell activation”.
Consider GMOGER, for which, in the assay on PC12 cells (α1β1) (xCELLigence), the “PC12 cell adhesion (cell index), in words” value was “Moderate binding”. Also, in the assay with α2β1, the “affinity for the α2 I domain, in words” value is reported as “high or moderate affinity motifs for the α2 I domain”.
On to GPOGPOGEGGKOGDQGVOGEAGAOGV [II-27], for which the “overall α1β1 recognition / selectivity, in words” value in [6] is “new α1β1-binding activity”. The “Increase of PC12 cell binding upon substitution of Mg^2+ with Mn^2+” value in the assay with PC12 cells (α1β1) (real-time binding assay, Mn^2+ vs Mg^2+ (data not shown)) is 65%. For the same compound, the “PC12 cell adhesion, comparison of selected peptides (Fig. 7)” value with PC12 cells (α1β1) (xCELLigence, 25,000 cells/well, mean cell index after 2 h, three experiments) was “bound most strongly to III-7 and then to II-27 and II-28”. The “adhesion of wild-type α2 I domain, in words” value in assay [1] was “did not bind”. Moreover, the “adhesion of active E317W α1 I domain, in words” value in assay [7] is listed as “E317W but not E318W bound strongly”. The “adhesion of active E318W α2 I domain, in words” value in [8] is recorded as “E317W but not E318W bound strongly”. For the same compound, the “Rugli cell adhesion without activation, in words” value with Rugli cells (α1β1) (control Rugli cells) was “moderate ligand for α1β1”. Moreover, in [2], the “C2C12-α2^+ cell adhesion, in words” value was “None of these cells showed any specific binding; also recorded: did not bind”. The “C2C12-α11^+ cell adhesion, in words” value in [3] is on record as “None of these cells showed any specific binding; also recorded: did not bind”. The “parental C2C12 cell adhesion, in words” value in assay [4] is “None of these cells showed any specific binding”.
For the compound GQRGER, in the assay on α2β1, the “affinity for α2β1, in words” value is “intermediate or low affinity, which increased upon cell activation”.
Take GROGER: the “PC12 cell adhesion (cell index), in words” value in the assay with PC12 cells (α1β1) (xCELLigence) is listed as “only slight activity”. The “affinity for the α2 I domain, in words” value with α2β1 is reported as “high or moderate affinity motifs for the α2 I domain”.
Consider GSOGEN, for which, in assay [6], the “overall α1β1 recognition / selectivity, in words” value is reported as “displays little activity”.
As for “collagen IV: monomeric pepsin-digested human collagen IV (C-5533) [reference compound]”, the “preference of α1β1 and α10β1 among collagens, in words” value with α1β1 was “preferentially bind collagen types IV and VI over fibrillar collagens”. The “affinity of α1β1 for collagen IV, in words” value in the assay on α1β1 (ref [30]) is listed as “high affinity”.
In the case of collagen VI: collagen type VI, the “preference of α1β1 and α10β1 among collagens, in words” value in the assay with α1β1 is “preferentially bind collagen types IV and VI over fibrillar collagens”.
